Data: ChEMBL document CHEMBL4732081, “Development of prohibitin ligands against osteoporosis” (Eur J Med Chem, 2021)
Active and inactive are the calls of the source. No cut-off for these calls is given here.

How the values were obtained:
[1] = Inhibition of osteoclastogenesis in human […] CD14+ pre-osteoclasts assessed as blocked of osteoclast differentiation in presence of M-CSF and RANKL at 10 uM measured after 11 days by TRAP staining method relative to control; format: functional; details: 264 h, time 11 day
How it was run: (§1)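 Human CD14+ cells came from donor PBMCs by Ficoll centrifugation (500g, 25 min) and CD14 microbead MACS selection. They were seeded at 45 x 10^4 cells/well in α-MEM, 10% FCS, 25 ng/ml hM-CSF. From day 3, medium with 25 ng/ml hM-CSF and 100 ng/ml hRANKL ± compound was changed twice weekly; about 11 days. TRAP-stained multinucleated cells were counted, as % vs RANKL positive control. Monocyte lots differed between series.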

[2] = Inhibition of osteoclastogenesis in human bone marrow derived CD14+ pre-osteoclasts assessed as blocked of osteoclast differentiation in presence of M-CSF and RANKL at 1 uM measured after 11 days by TRAP staining method relative to control; format: functional; details: 264 h, time 11 day; how it was run: as §1
[3] = Inhibition of osteoclastogenesis in human bone marrow derived CD14+ pre-osteoclasts assessed as blocked of osteoclast differentiation in presence of M-CSF and RANKL at 5 uM measured after 11 days by TRAP staining method relative to control; format: functional; details: 264 h, time 11 day; how it was run: as §1
[4] = Cytotoxicity against human bone marrow derived CD14+ pre-osteoclasts upto 10 uM; format: tissue-based; details: osteoclast
[5] = target: Signal transducer and activator of transcription 3 (Homo sapiens) (UniProt P40763); test: Inhibition of STAT3 phosphorylation at Ser-727 in human M-CSF treated human bone marrow derived CD14+ monocytes at 10 uM preincubated for 4 hrs followed by IL-6 stimulation and measured after 15 mins by Western blot assay; details: Monocyte, time 4.25 hrs
How it was run: (§2)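 Human CD14+ monocytes were cultured 3 days with 25 ng/ml M-CSF. They were then treated with vehicle or 10 µM compound for 4 h without FBS and M-CSF, and stimulated with IL-6 (25 ng/mL) for 15 min. Equal-protein lysates were run on SDS-PAGE and transferred to PVDF. Blots were probed overnight at 4°C with primary antibodies, with fluorescent secondary detection.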

Monocyte [6] = test: Inhibition of osteoclastogenesis in human bone marrow derived CD14+ monocytes assessed as decrease in RANKL-induced NFATc1 mRNA expression at 1 to 10 uM measured after 4 days by qRT-PCR method; format: functional; details: dose 1-10 µM, time 4.0 day
How it was run: (§3)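 CD14+ cells were seeded and, from day 3, treated with 25 ng/ml hM-CSF and 100 ng/ml hRANKL ± compound for 4 days. Target mRNA was measured by qRT-PCR, normalized to GAPDH, with comparative Ct quantification. Each assay was performed in triplicate.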

Monocyte [7] = test: Effect on ERK expression in human M-CSF treated human bone marrow derived CD14+ monocytes at 10 uM preincubated for 4 hrs followed by IL-6 stimulation and measured after 15 mins by Western blot assay; format: functional; details: time 4.25 hrs; how it was run: as §2
[8] = target: MAP kinase p38 (Homo sapiens) (UniProt O15264+Q15759+Q16539+P53778); test: Effect on p38 phosphorylation in human M-CSF treated human bone marrow derived CD14+ monocytes at 10 uM preincubated for 4 hrs followed by IL-6 stimulation and measured after 15 mins by Western blot assay; details: Monocyte, time 4.25 hrs; how it was run: as §2
Monocyte [9] = test: Effect on ERK phosphorylation in human M-CSF treated human bone marrow derived CD14+ monocytes at 10 uM preincubated for 4 hrs followed by IL-6 stimulation and measured after 15 mins by Western blot assay; details: time 4.25 hrs; how it was run: as §2
Monocyte [10] = test: Effect on p38 expression in human M-CSF treated human bone marrow derived CD14+ monocytes at 10 uM preincubated for 4 hrs followed by IL-6 stimulation and measured after 15 mins by Western blot assay; format: functional, tissue-based; details: time 4.25 hrs; how it was run: as §2
Monocyte [11] = test: Inhibition of osteoclastogenesis in human bone marrow derived CD14+ monocytes assessed as decrease in RANKL-induced TRAP mRNA expression at 1 to 10 uM measured after 4 days by qRT-PCR method; format: functional; details: dose 1-10 µM, time 4.0 day; how it was run: as §3
Monocyte [12] = test: Inhibition of osteoclastogenesis in human bone marrow derived CD14+ monocytes assessed as decrease in RANKL-induced Cathepsin K mRNA expression at 1 to 10 uM measured after 4 days by qRT-PCR method; format: functional; details: dose 1-10 µM, time 4.0 day; how it was run: as §3

Chain of Signal transducer and activator of transcription 3 (Homo sapiens) (P40763 whole entry): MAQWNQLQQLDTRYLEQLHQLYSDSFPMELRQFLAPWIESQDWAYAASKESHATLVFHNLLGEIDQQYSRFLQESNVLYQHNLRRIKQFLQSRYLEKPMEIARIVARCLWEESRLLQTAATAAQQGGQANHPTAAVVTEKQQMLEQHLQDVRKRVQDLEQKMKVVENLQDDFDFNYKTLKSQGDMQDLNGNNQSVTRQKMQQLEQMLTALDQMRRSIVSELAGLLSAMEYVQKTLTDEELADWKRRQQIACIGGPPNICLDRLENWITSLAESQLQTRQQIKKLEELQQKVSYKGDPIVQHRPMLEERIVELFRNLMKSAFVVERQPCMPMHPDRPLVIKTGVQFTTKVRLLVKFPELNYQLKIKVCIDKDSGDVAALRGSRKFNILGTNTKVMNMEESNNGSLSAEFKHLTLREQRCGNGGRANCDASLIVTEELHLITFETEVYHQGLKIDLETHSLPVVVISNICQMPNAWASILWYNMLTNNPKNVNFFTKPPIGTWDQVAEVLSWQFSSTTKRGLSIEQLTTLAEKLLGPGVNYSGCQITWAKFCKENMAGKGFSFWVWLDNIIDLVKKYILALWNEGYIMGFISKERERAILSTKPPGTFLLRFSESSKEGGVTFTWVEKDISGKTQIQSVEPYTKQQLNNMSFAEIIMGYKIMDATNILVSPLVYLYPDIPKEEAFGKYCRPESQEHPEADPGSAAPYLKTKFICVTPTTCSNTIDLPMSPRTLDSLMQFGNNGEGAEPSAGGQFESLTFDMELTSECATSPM

SMILES | inhibition at 10 µM [1] | inhibition at 1 µM [2] | inhibition at 5 µM [3] | further results
C[C@@H]1CCC[C@H](C)N1/C(CC1CCCCC1)=N/S(=O)(=O)c1ccccc1 | 97.9% | 3.3% |  | 
C[C@@H]1CCC[C@H](C)N1/C(CC1CCCCC1)=N/S(=O)(=O)C[C@@]12CCC(CC1=O)C2(C)C | 57.5% | -1.5% |  | 
COc1ccc(S(=O)(=O)/N=C(\CC2CCCCC2)N(C(C)C)C2CCCC2)cc1 | 99% | -86% | 26% | 
CC(C)S(=O)(=O)/N=C(\CC1CCCCC1)N1[C@H](C)CCC[C@@H]1C | 12.6% | 1.6% |  | 
COc1ccc(S(=O)(=O)/N=C(\CC2CCCCC2)N2[C@H](C)CCC[C@@H]2C)cc1 | 98% |  | 62% | 
C[C@@H]1CCC[C@H](C)N1/C(CC1CCCCC1)=N/S(=O)(=O)C(F)(F)F | 96.1% | -1.1% |  | 
Cc1ccc(S(=O)(=O)/N=C(\CC2CCCC2)N2[C@H](C)CCC[C@@H]2C)cc1 | 91.5% | 32.7% |  | 
C[C@@H]1CCC[C@H](C)N1/C(CC1CCCCC1)=N/S(=O)(=O)N(C)C | 68.4% | 11.8% |  | 
C[C@@H]1CCC[C@H](C)N1/C(CC1CCCCC1)=N/S(=O)(=O)c1ccccn1 | 44.9% | -20.2% |  | 
COc1ccc(S(=O)(=O)/N=C(\CC2CCCCC2)N(C(C)C)C2CCCCCCC2)cc1 | 100% | 5% | 88% | Activity [4]: Toxic
CCCCC/C(=N\S(=O)(=O)c1ccc(C)cc1)N1[C@H](C)CCC[C@@H]1C | 99.8% | 20.9% |  | 
CCCCC1CCCN(C(C)C)/C1=N/S(=O)(=O)c1ccc(C)cc1 (centres undefined) | 80.6% | 31.9% |  | 
Cc1ccc(S(=O)(=O)/N=C2\CCCCN2C(C)C)cc1 | 6.1% | 27.9% |  | 
Cc1ccc(S(=O)(=O)/N=C(\C=C2CCCCC2)N2[C@H](C)CCC[C@@H]2C)cc1 | 23.3% | 25.5% |  | 
COc1ccc(S(=O)(=O)/N=C(\CC2CCCCC2)N(C(C)C)C2CCSCC2)cc1 | 93% | -10% | 53% | 
COc1ccc(S(=O)(=O)/N=C(\CC2CCCCC2)N(C(C)C)C2CCOCC2)cc1 | 39% | -14% | 28% | 
Cc1ccc(S(=O)(=O)/N=C(\C2CCCCC2)N2[C@H](C)CCC[C@@H]2C)cc1 | 24.1% | 22.8% |  | 
COc1ccc(S(=O)(=O)/N=C(\CC2CCCCC2)N2CCCCCC2)cc1 | 88% | -30% | 49% | 
Cc1ccc(S(=O)(=O)/N=C(\CC2CCCCC2)N2CCCC3CCCCC32)cc1 (centres undefined) | 78.9% | 33.1% |  | 
Cc1ccc(S(=O)(=O)/N=C(\CC2CCCCC2)N2[C@H](C)CCC[C@@H]2C)cc1 | 97.9% | 35% | 72% | inhibition [5]: Active; inhibition (Monocyte [6]): Active; Activity (Monocyte [7]): inactive; Activity [8]: inactive; Activity (Monocyte [9]): inactive; Activity (Monocyte [10]): inactive; inhibition (Monocyte [11]): Active; inhibition (Monocyte [12]): Active
Cc1ccc(S(=O)(=O)/N=C2\CCCCCN2C(C)C)cc1 | 39.3% | 27.1% |  | 
COc1ccc(S(=O)(=O)/N=C(\CC2CCCCC2)N(C(C)C)C2CCCCCC2)cc1 | 99% | -6% | 74% | 
C[C@@H]1CCC[C@H](C)N1/C(CC1CCCCC1)=N/S(=O)(=O)c1cccnc1 | 56.1% | -23.6% |  | 
CCCCC1CCCCN(C(C)C)/C1=N/S(=O)(=O)c1ccc(C)cc1 (centres undefined) | 90.1% | 12.1% |  | 
